About 5,400 (1.5%) of roughly 360,000 compounds were called active.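 How the source made its calls: active means inhibition above a per-plate cutoff, the mean inhibition of test compounds on that plate plus 3 SD (cut at about 49% in these data); inactive means the rest.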 What follows is part of a selection rich in actives, with near analogues and random picks from the rest.

Sequence of Trace amine-associated receptor 1 (Homo sapiens) (Q96RJ0 whole entry, looked up, the tested form may be a part): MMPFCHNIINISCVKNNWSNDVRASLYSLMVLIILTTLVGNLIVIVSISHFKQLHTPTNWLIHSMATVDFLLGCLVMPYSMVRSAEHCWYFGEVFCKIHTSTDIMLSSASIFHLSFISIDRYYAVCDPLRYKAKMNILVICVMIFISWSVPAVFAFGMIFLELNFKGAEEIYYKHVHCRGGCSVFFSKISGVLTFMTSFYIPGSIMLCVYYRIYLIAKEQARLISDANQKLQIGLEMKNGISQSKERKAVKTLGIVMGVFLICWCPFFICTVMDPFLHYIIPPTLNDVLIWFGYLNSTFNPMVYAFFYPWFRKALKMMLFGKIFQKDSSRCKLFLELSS

This experiment has as its target Trace amine-associated receptor 1 (Homo sapiens) (UniProt Q96RJ0). Briefly: human TAAR1 antagonists, primary screen, Fluo-8 calcium fluorescence, CHO RD-HGA16 cells (AID 624466).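 Further: 0% = DMSO plus EC80 beta-PEA response and 100% = DMSO alone without agonist.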 Conditions: CHO RD-HGA16 TAAR1, Fluo-8 calcium fluorescence, antagonist; at 3 µM; stronger effect = higher value. The essentials:
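Test system – hTAAR1-expressing CHO RD-HGA16 cells, Gα16-coupled · Reagent – β-PEA at EC80 concentration, post-compound challenge · Compound dosing – 3 µM, single point · Timing – 140 s kinetic read after compound, 140 s after agonist · Detection – Fluo-8 intracellular calcium dye fluorescence, real-time kinetic reads · Control set – DMSO and EC80 PEA controls · Repeats – n of 1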
For `CC(C)CN1C(=O)CN(S(C)(=O)=O)CC1(C)C(=O)NCc1ccccc1` (configuration not stated), the inhibition was -16.9% (inactive).
For `COc1ccc(C2=CN(Cc3ccccc3)C(c3ccc(OC)cc3)CC2=O)cc1` (configuration not stated) the value was -4.92% (inactive); for `CCOC(=O)CNC(=O)N(C)[C@H]1C[C@H]2c3[nH]c4c(-c5ccc6c(c5)OCO6)cccc4c3CCN2C(=O)[C@H]1[C@H](C)O`, 12.4% (inactive).
As for `CCC(C)CN1C(=O)CN(S(C)(=O)=O)CC1(C)C(=O)Nc1ccc2c(c1)OCCO2` (configuration not stated), the inhibition was -7.39% (inactive).
Turning to `COc1ccc(C(=O)NC(=S)NNC(=O)CCc2ccccc2)cc1`, the inhibition was 66.2% (active).
As to `Cc1ccccc1NC(=O)Cc1nc(COC(=O)c2cccnc2Cl)cs1`, the inhibition was 10.4% (inactive).
For the compound `COc1cc(NC(=O)COc2ccccc2Cl)ccc1NC(=O)C(C)C`, the inhibition was -12.5% (inactive).
Take `C=CC1=CCN(S(=O)(=O)C(C)(C)C)[C@@H]1CCO`: the inhibition is -20.8% (inactive).
Next, `COc1ccc(-c2nc3ccccc3c(=O)n2CCc2ccc(O)cc2)cc1`: 58.4% (active); `CC(=O)C[C@@H]1OC[C@H](C)N1S(=O)(=O)c1ccc(C)cc1`: -22.5% (inactive).
As to `CC(C)Oc1cc(F)ccc1-c1cc(C(=O)Nc2ccc(F)cc2)[nH]n1`, the inhibition was 68.5% (active).
Next, `CN(C)C(=O)N1CCN(C(=O)[C@@H](Cc2ccccc2)NC(=O)[C@H]2O[C@@H](n3ccc(N)nc3=O)[C@H](O)[C@@H]2O)CC1`: -11.3% (inactive); `COc1ccc(NS(=O)(=O)c2ccc(Oc3c(C#N)cccc3C#N)cc2)cc1`: 38.8% (inactive); `Cc1ccc2c(c1)N(CC(=O)NCCc1ccc(Cl)cc1)C(=O)c1cccnc1O2`: 64.2% (active).
Take `O=C(NCCN1C(=O)S/C(=C\c2cccnc2)C1=O)c1ccc(S(=O)(=O)N2CCCC2)cc1`: the inhibition is 49.1% (active).
As for `Cc1cc(C(=O)N2CCN(c3ccccn3)CC2)c(C)o1`, the inhibition is 1.13% (inactive).
As to `Cc1c(NC(=O)c2cc(-c3ccc(Cl)s3)nc3ccccc23)c(=O)n(-c2ccccc2)n1C`, the inhibition is 23.5% (inactive).
Consider `COC(=O)c1cc(NC(=O)c2cccnc2)ccc1N1CCOCC1`, for which the inhibition is -22% (inactive).
For the compound `CN1CCCc2nc(-c3ccccc3)ccc21`, the inhibition was -0.46% (inactive).
For `Cc1cc2nc(-c3ccc(F)cc3)c(Cc3ccsc3)n2c(C)c1Br`, the inhibition was -3.77% (inactive).
As for `O=c1[nH]c(CSc2ncc(-c3ccc(F)cc3)n2Cc2ccco2)nc2ccccc12`, the inhibition was 67.8% (active).
For `COC(=O)[C@]12CCCCC=C1N(Cc1ccc3c(c1)OCO3)C(=O)[C@H](CC(=O)NCc1cccs1)C2` the value was 21.1% (inactive).
Consider `O=S(=O)(NCC1CCCO1)c1cnc(Cl)c(Cl)c1` (configuration not stated), for which the inhibition is 12.4% (inactive).
Next, `CN(C)S(=O)(=O)c1cccc(NC(=O)COC(=O)C2(c3ccccc3F)CCCC2)c1`: 62.5% (active); `Cc1cc(C)n2c(Nc3c(C)cccc3C)c(CCc3ccccc3)nc2n1`: 5.85% (inactive); `CC1CN(S(=O)(=O)c2ccc(C(=O)Nc3sccc3C(N)=O)cc2)CC(C)O1` (configuration not stated): 9.54% (inactive).
Consider `CC(=O)C12CC(C)=C(C)CC1CC1C3CCC4=CC(=O)CCC4(C)C3CCC12C` (configuration not stated), for which the inhibition was -34.7% (inactive).
In the case of `CC(C)(C)n1ncc2c(=O)n(Cc3c(Cl)cccc3Br)cnc21`, the inhibition was 58.1% (active).
For `CCOC(=O)C1(C)CCCN(C(=O)c2ccc(N(C)C)cc2)C1` (configuration not stated) the value was -13.8% (inactive); for `C=CCCN(Cc1ccccc1)S(=O)(=O)c1ccccc1Br`, 35.3% (inactive).
Consider `O=C(COC(=O)COc1ccccc1F)Nc1cccc(S(=O)(=O)N2CCCCC2)c1`, for which the inhibition is -6.77% (inactive).
Turning to `Cc1ccc(C)c(S(=O)(=O)N2CCN(c3ncnc4sccc34)CC2)c1`, the inhibition is 65.3% (active).
For `COc1ccc(-c2ccccc2C2Cc3nnccc3CN2C(=O)Nc2ccccc2)cc1` (configuration not stated) the value was -11.4% (inactive); for `C=CCC[C@@H](Cc1ccc(F)cc1)C(=O)OC[C@H](Cc1c[nH]c2ccccc12)NC(=O)[C@@H](CC=C)CC(=O)N(CCO)Cc1ccccc1`, 38.4% (inactive).
Next, `CCCCn1nc(C(=O)Nc2cccc(C(=O)NC3CC3)c2)c2ccccc2c1=O`: 48.7% (active); `COc1ccc2c(c1)C(SCC(=O)NCc1ccccc1)CC(C)(C)O2` (configuration not stated): 13% (inactive); `O=C(c1ccc(Cl)c(S(=O)(=O)N2CCCCC2)c1)N1CCCCCC1`: -4.7% (inactive).
In the case of `O=C(O)C1CCCN1S(=O)(=O)c1ccc(Br)cc1` (configuration not stated), the inhibition is -6.42% (inactive).
For `COc1cc(NC(=O)C2=CC(c3ccc(C)cc3)=NS(=O)(=O)N2C)cc(OC)c1OC`, the inhibition is -7.77% (inactive).
On to `Cc1cccc(C(=O)Nc2ccc(C(=O)/C=C/c3cccs3)cc2)c1`, for which the inhibition is 59.9% (active).
With `NC(=O)c1ncn([C@@H]2O[C@H](C(=O)O)[C@@H](O)[C@H]2O)n1`, the inhibition was -11.9% (inactive).
With `O=C(O)CC/C(=N\NC(=O)c1ccc(F)cc1)c1ccc(Br)cc1`, the inhibition was 3.38% (inactive).
In the case of `O=C(COC(=O)Cn1cnc2ccccc2c1=O)NCC12CC3CC(CC(C3)C1)C2`, the inhibition was -9.23% (inactive).
On to `CC(c1ccccc1)n1c(NCCCn2ccnc2)nc2c1c(=O)[nH]c(=O)n2C` (configuration not stated), for which the inhibition was 10.8% (inactive).
As to `COC(=O)[C@@]1(Sc2ccc(C)cc2)CC(=O)N(c2cccc(SC)c2)[C@@H]1c1ccccc1`, the inhibition was 67.8% (active).
Next, `O=C(COC(=O)C1CCCCC1)Nc1ccc([N+](=O)[O-])cc1`: 35.5% (inactive); `COc1ccc(-c2nc3ccccc3n2CCC(C)C)cc1OC`: 19.6% (inactive); `O=C(c1ccc(Cl)cc1)n1cnc2ccccc21`: -8.66% (inactive).
Turning to `O=C(NC1CCCC1)C1c2ccccc2OCC(=O)N1CC(F)(F)F` (configuration not stated), the inhibition is 4.73% (inactive).
With `CC(C)C[C@@H](COCc1ccc(Cl)cc1)N1CCN(C(=O)c2ccc(Cl)cc2Cl)CCC1=O`, the inhibition was 15.1% (inactive).
For `CC(C)CNC(=S)Nc1ccc(F)cc1`, the inhibition is 5.98% (inactive).
Turning to `COc1cc(OC)cc(C(=O)OCC(=O)Nc2sccc2C(N)=O)c1`, the inhibition is 63% (active).
As to `O=C(O)c1ccc(-n2cccc2)cc1O`, the inhibition is 6.36% (inactive).
For the compound `C=CCC[C@H](CCCCC)OC(=O)/C=C/[C@H](O)[C@@H](O)C[C@@H](O)CC=C`, the inhibition was -19.3% (inactive).
Regarding `NC(=O)c1oc2ccccc2c1NC(=O)Cc1ccccc1`, the inhibition is 7.4% (inactive).
For `COc1ccc(C(=O)NC(C)CCc2ccccc2)c(OC)c1` (configuration not stated), the inhibition was -22.5% (inactive).
For `O=C(C(=O)N1CCN(c2ccccc2)CC1)c1ccc2c(c1)OCO2` the value was -15% (inactive); for `O=C1N[C@@H](c2ccccc2)COC(=O)[C@H](Cc2ccc(F)cc2)C/C=C\C[C@@H]1CC(=O)N(CCO)Cc1ccccc1`, 42.8% (inactive).
Consider `COc1cc(/C=C/C(=O)Nc2ccc(OC)c(S(=O)(=O)N3CCOCC3)c2)ccc1OCC#N`, for which the inhibition is 14.8% (inactive).
Next, `O=C(CNC(c1ccccc1)c1ccccc1)Nc1ccc(F)cc1`: -11.9% (inactive); `Cc1ccc(C(=O)NCC(=O)OCc2nnc(-c3ccccc3)o2)cc1`: -15.8% (inactive); `Cc1ccc(-n2c(C)cc(/C=N\NC(=O)CC(=O)NC(C)C)c2C)cc1`: 97.7% (active).
For the compound `CN(C)S(=O)(=O)c1cccc(NC(=O)COC(=O)c2cc(=O)[nH]c(=O)[nH]2)c1`, the inhibition is -12.5% (inactive).
Turning to `CC1=NNC(=O)C1CCC(=O)N/N=C\c1ccc(Cl)c(Cl)c1` (configuration not stated), the inhibition is -10.3% (inactive).
As to `CCC(c1nnnn1Cc1ccco1)N(CCc1ccccc1)Cc1cc2cccc(C)c2[nH]c1=O` (configuration not stated), the inhibition is -1.4% (inactive).
In the case of `COC(=O)C1=C(C)N(Cc2ccccc2C(F)(F)F)C(=NCc2ccc(OC)cc2)NC1c1cccc(C(F)(F)F)c1` (configuration not stated), the inhibition is 4.48% (inactive).
Turning to `CN1C(=O)C(Br)(Br)CC1c1cccnc1` (configuration not stated), the inhibition was -9.8% (inactive).
For `COc1ccc(C2=NOC(Cn3nc(C(=O)NCc4ccc5c(c4)OCO5)cc3-c3ccccc3)C2)cc1` (configuration not stated) the value was 59.7% (active); for `c1ccc2c(c1)OCC(CNc1ncnc3nc[nH]c13)O2` (configuration not stated), 105% (active); for `CC(NC(=O)Nc1ccccc1)c1ccccc1` (configuration not stated), 8.89% (inactive).
Regarding `COc1ccc(N(CC(=O)N/N=C/c2cccs2)S(=O)(=O)c2ccc(OC)c(OC)c2)cc1`, the inhibition is 69.2% (active).
Regarding `Cc1nc2nc(SCC(=O)c3ccccc3)[nH]c2cc1Br`, the inhibition is -5.84% (inactive).
For `CCCNS(=O)(=O)c1ccc(CCC(=O)N2CCCC2)cc1` the value was -0.2% (inactive); for `Cc1ccc(S(=O)(=O)N(c2cccc(C)c2)C2CCS(=O)(=O)C2)cc1` (configuration not stated), -4.68% (inactive); for `COc1cccc(N(C(=O)C2COc3ccccc3O2)C(C(=O)NC2CCCCC2)c2ccc(O)cc2)c1` (configuration not stated), -14.6% (inactive).
For `CC(=O)c1c(C)[nH]c(C(=O)COC(=O)c2cccs2)c1C` the value was 36% (inactive); for `CCOC(=O)[C@]12CCCC=C1N(CCC1=CCCCC1)C(=O)[C@H](CC(=O)N1CCCCC1)C2`, -49.4% (inactive).
For `COc1ccc(C(=O)C(C)OC(=O)c2cccc(S(=O)(=O)Nc3c(C)n(C)n(-c4ccccc4)c3=O)c2)cc1` (configuration not stated), the inhibition is -15.1% (inactive).
In the case of `CCN(CC)CCN(C)C(c1ccnc2ccccc12)c1nnnn1-c1ccc2c(c1)OCCO2` (configuration not stated), the inhibition is 4.47% (inactive).
On to `Cc1ccc(C)c(N2CCN(C(=O)CCCn3c(=O)c4cccn4c4cccnc43)CC2)c1`, for which the inhibition is 26% (inactive).
Turning to `COc1cccc(CNC(=O)[C@H]2CCCN2C(=O)[C@H]2CCCN2C(=O)c2ccc(F)cc2)c1`, the inhibition is -14.1% (inactive).
For the compound `O=C1/C(=C/c2cccs2)SC(=S)N1C1CCS(=O)(=O)C1` (configuration not stated), the inhibition was -5.52% (inactive).

Values taken from PubChem BioAssay AID624466 (The Scripps Research Institute Molecular Screening Center, 2012).
